RAD52 inh – blocks human RAD52 DNA annealing | P43351 | recombinant RAD52 DNA annealing, FRET fluorescence | inhibition, % at 18.7 µM | 0.46% of 360,000 active | AID 651710;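 active = every replicate showing at least 50% inhibition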
GSIS activator – GLuc luminescence reporter in INS-1E cells, primary screen for activators of glucose-dependent secretion of insulin. INS-1E GLuc reporter insulin secretion, 2-3 h. activation, % at 16.6 µM. 0.61% of 370,000 active;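 active = lowest replicate activation of at least 40%, so every replicate reaches that level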;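 note: 0% = median of neutral control wells and 100% = median of IBMX positive control wells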
Ecoli rRNA inh – inhibitors of bacterial rRNA selective over humanized ribosomes. AID 720706. GFP signal change (wild-type ribosome), % (concentration not given with the values). 1.6% of 350,000 active. E. coli WT GFP vs humanized-ribosome RFP mutants, fluorescence, 24 h; active compounds read low; DMSO median 0, no signal -100;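 active = significant combined selectivity score with lowered wild-type GFP, culture density cut under 30%, mutant RFP and density less affected; inactive = any of these conditions unmet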
MLL AF4-AF9 inh – inhibitors of human MLL-AF4/AF9 interaction; P42568; AlphaScreen, biotin-AF4 peptide binding to FLAG-AF9; inhibition, % at 10 µM; 0.47% of 350,000 active;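 active = every replicate reaching a set inhibition limit, whatever the replicate mean, cut at about 25% in these data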;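 note: 0% = plate neutral control median and 100% = total signal loss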
Target sequence (P42568 whole entry, looked up): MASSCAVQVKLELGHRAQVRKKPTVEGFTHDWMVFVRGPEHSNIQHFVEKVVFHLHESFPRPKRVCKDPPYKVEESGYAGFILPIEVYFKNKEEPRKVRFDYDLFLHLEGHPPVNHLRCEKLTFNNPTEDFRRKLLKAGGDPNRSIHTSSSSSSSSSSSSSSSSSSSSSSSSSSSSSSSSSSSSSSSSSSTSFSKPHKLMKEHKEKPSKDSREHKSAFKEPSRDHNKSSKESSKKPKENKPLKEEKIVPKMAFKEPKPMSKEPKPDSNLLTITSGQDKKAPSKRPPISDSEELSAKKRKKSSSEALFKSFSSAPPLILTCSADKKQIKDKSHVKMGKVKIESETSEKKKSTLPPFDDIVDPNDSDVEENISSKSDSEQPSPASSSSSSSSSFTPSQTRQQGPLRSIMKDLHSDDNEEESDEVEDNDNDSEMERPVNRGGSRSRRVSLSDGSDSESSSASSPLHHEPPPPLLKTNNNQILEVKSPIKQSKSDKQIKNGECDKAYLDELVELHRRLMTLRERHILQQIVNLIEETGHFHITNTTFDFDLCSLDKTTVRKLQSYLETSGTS
RAD54 branch – inhibitors of human RAD54 branch migration; 0.14% of 360,000 active; RAD54 Holliday junction branch migration, FAM/BHQ fluorescence; inhibition, % at 10.4 µM; Q92698;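 active = mean normalized replicate activity at least 40 and at least half of replicates scoring 40 or more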;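 note: 0% = median of neutral control wells and 100% = median of positive control wells; inhibitors cause a drop in the FAM fluorescence signal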
E-sel inducer – induces E-selectin expression in human endothelial cells; 0.37% of 260,000 active; HUVEC E-selectin immunofluorescence imaging; normalized: neutral wells 0, TNF-alpha wells 100; activation, % at 7.58 µM;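 active = mean E-selectin-positive cell signal at least 10% of the positive control, reached in at least 60% of replicates, without over 20% cell loss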
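Read-out: % PE-positive cells | Test system: HUVEC | Doses: One compound dose added by pin transfer | Buffer or medium: EGM-2 over gelatin coat | Signal: Immunofluorescence imaging | Benchmarks: TNF-alpha, DMSO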
* = called active by the depositor; ! = repeats disagree. Hits are enriched below; roughly 2.6% of the tested compounds scored in any of these assays.

`O=C(CN1C(=O)CCC1=O)c1ccc(-c2ccccc2)cc1` gave RAD52 inh -3.3, GSIS activator -1.8, MLL AF4-AF9 inh -7.0 and E-sel inducer -2.5.
For C[C@H]1CN([C@@H](C)CO)C(=O)c2c(c3ccccc3n2C)-c2ccccc2CO[C@H]1CN(C)C(=O)CCN(C)C the results were RAD52 inh 50.6*, GSIS activator 19.7, Ecoli rRNA inh 0.1, MLL AF4-AF9 inh 5.6, RAD54 branch 6.5 and E-sel inducer 0.1.
Screening Cc1ccc2nc(SCC(=O)c3ccc4c(c3)OCO4)[nH]c2c1 returned RAD52 inh -23.5, GSIS activator 6.5, Ecoli rRNA inh -22.6* and RAD54 branch 6.9.
`COc1ccc2c3c([nH]c2c1)[C@H](CO)NCC31CCN(C(=O)C2CCCC2)CC1` gave RAD52 inh -76.9, GSIS activator 0.3, Ecoli rRNA inh -2.3, MLL AF4-AF9 inh 0.3 and E-sel inducer -0.4.
CCOC(=O)C1(CC2CCCCO2)CCN(C(=O)Nc2ccc3c(c2)OCO3)CC1 (centres undefined) was read as RAD52 inh -2.7, GSIS activator 2.7, Ecoli rRNA inh -1.8 and MLL AF4-AF9 inh 0.2.
For COc1ccc(C(=O)N/N=C/c2ccc(N3CCOCC3)s2)cc1OC the results were RAD52 inh -5.8, GSIS activator 17.6, Ecoli rRNA inh -15.5*, MLL AF4-AF9 inh -2.5 and RAD54 branch 8.9.
`CCCCCCN1C[C@@H](n2cc(C3CC3)nn2)[C@H](O)C[C@@H]1c1ccccc1` gave RAD52 inh -5.2, GSIS activator -4.2, Ecoli rRNA inh 0.8, MLL AF4-AF9 inh -2.8, RAD54 branch -13.8 and E-sel inducer 0.0.
COC(=O)CCCCC1SCC2NC(=O)NC21 (centres undefined) was read as RAD52 inh -28.9, GSIS activator 2.4, Ecoli rRNA inh 23.7 and MLL AF4-AF9 inh 7.9.
`CCOc1cc(CNc2ncnc3nc[nH]c23)ccc1OC` gave RAD52 inh 8.7, Ecoli rRNA inh 4.4, MLL AF4-AF9 inh 0.9, RAD54 branch -8.4 and E-sel inducer -0.2.
COCCN(CC(=O)NC1CCCCC1)C(=O)/C=C/C(=O)c1ccc(OC)cc1O was read as RAD52 inh -0.9, GSIS activator 49.1*, Ecoli rRNA inh 35.7, MLL AF4-AF9 inh -0.8 and E-sel inducer 0.0.
For O=C(Nc1cccc(S(=O)(=O)N2CCCCC2)c1)C1CC(=O)N(Cc2ccccc2)C1 (centres undefined) the results were RAD52 inh -71.5, GSIS activator -10.0, Ecoli rRNA inh -24.5*, MLL AF4-AF9 inh -0.2 and RAD54 branch -13.8.
Screening CCOC(=O)C(=CNc1ccc(C(F)(F)F)cc1)C(=O)OCC returned RAD52 inh -18.0, GSIS activator -13.1, Ecoli rRNA inh -22.8* and MLL AF4-AF9 inh -2.3.
For N#CC1=C(SCC(=O)Nc2nccs2)NC(=O)CC1c1ccccc1 (centres undefined) the results were RAD52 inh -16.2, GSIS activator 9.9, Ecoli rRNA inh -28.1*, MLL AF4-AF9 inh -14.8 and RAD54 branch 9.0.
`COC1=C(Nc2ccc(C)cc2)C(=O)c2ccccc2C1=O` gave RAD52 inh -13.1, GSIS activator -5.3, Ecoli rRNA inh -11.2 and MLL AF4-AF9 inh 36.9*.
For CC(C)NC(=O)Nc1ccc2c(c1)C(=O)N([C@H](C)CO)C[C@@H](C)[C@@H](CN(C)C(=O)CCC(F)(F)F)OCCCC[C@@H](C)O2 the results were RAD52 inh -2.0, GSIS activator 25.4, Ecoli rRNA inh 0.1, MLL AF4-AF9 inh -3.3, RAD54 branch 5.7 and E-sel inducer -0.2.
Screening O=C(c1ccccc1)c1c2c(cc3sc4ccccc4[n+]13)-c1cccc3cccc-2c13 returned GSIS activator -43.4, RAD54 branch 105.0* and E-sel inducer 179.3*.
COc1cc(Br)cc(CN2CCN(C/C=C/c3ccccc3)CC2)c1O was read as RAD52 inh 2.6, GSIS activator -48.3, Ecoli rRNA inh -33.6*, MLL AF4-AF9 inh 8.5 and RAD54 branch 0.4.
Screening O=C(Nc1nc(-c2ccc(-c3ccccc3)cc2)cs1)C1=COCCO1 returned GSIS activator 84.5*.
Screening O=C(NCC[C@H]1CC[C@H](NC(=O)c2cccnc2)[C@H](CO)O1)Nc1ccc(F)cc1 returned RAD52 inh 50.3*, GSIS activator -4.3, Ecoli rRNA inh 3.8, MLL AF4-AF9 inh 22.0, RAD54 branch -8.9 and E-sel inducer 1.6.
For CCCNC(=O)N1CC2(CCN(CC3CC3)CC2)c2c(n(C)c3cc(OC)ccc23)[C@@H]1CO the results were RAD52 inh 13.6, GSIS activator 9.1, Ecoli rRNA inh 3.0, MLL AF4-AF9 inh 14.0 and E-sel inducer 0.9.
For C[C@@H]1CCCCO[C@@H](CN(C)Cc2ccccc2)[C@@H](C)CN([C@@H](C)CO)C(=O)c2cc(NC(=O)C3CCCCC3)ccc2O1 the results were RAD52 inh 3.0, GSIS activator -17.6, Ecoli rRNA inh 3.9, MLL AF4-AF9 inh 5.1, RAD54 branch -4.6 and E-sel inducer 0.0.
`C[C@@H]1CCCCO[C@@H](CN(C)C(=O)c2ccccc2)[C@H](C)CN([C@@H](C)CO)C(=O)c2cc(NC(=O)Nc3ccccc3)ccc2O1` gave RAD52 inh -2.4, GSIS activator 8.3, Ecoli rRNA inh -5.6, MLL AF4-AF9 inh 0.9 and RAD54 branch -15.0.
For Cc1ccc(S(=O)(=O)Nc2ccc3cn[nH]c3c2)cc1 the results were RAD52 inh -15.1, GSIS activator -17.8, Ecoli rRNA inh -12.2, MLL AF4-AF9 inh 0.0 and RAD54 branch -6.3.
Screening O=C(Nc1ccccc1C(=O)N1CCCCCC1)c1ccc(Cl)cc1 returned RAD52 inh -7.7, GSIS activator 2.4, Ecoli rRNA inh -23.5* and MLL AF4-AF9 inh 0.0.
`Cc1nonc1OCCN1CCN(c2ccc([N+](=O)[O-])cc2)CC1` gave RAD52 inh -11.0, GSIS activator -10.1, Ecoli rRNA inh -23.0*, MLL AF4-AF9 inh 4.2 and E-sel inducer 0.0.
Cn1c(N)c(C(=O)CSc2nc3ccccc3n2-c2ccccc2)c(=O)n(C)c1=O was read as GSIS activator 63.4* and RAD54 branch 1.3.
For C[C@@H]1CN([C@H](C)CO)C(=O)c2cccc(NC(=O)C3CC3)c2O[C@H]1CN(C)Cc1ccc(C(=O)Nc2ccccc2N)cc1 the results were RAD52 inh 8.9, GSIS activator 8.2, Ecoli rRNA inh -5.8, MLL AF4-AF9 inh 1.9, RAD54 branch 4.7 and E-sel inducer 0.0.
`CC(=O)Nc1ccc(S(=O)(=O)N2CCN(CC3CC4C=CC3C4)CC2)cc1` (centres undefined) gave RAD52 inh -15.8, GSIS activator -7.8, Ecoli rRNA inh -22.4*, MLL AF4-AF9 inh 1.4 and E-sel inducer 1.2.

Source: PubChem (Broad Institute)
